ChEMBL document CHEMBL1143007, “Synthesis and evaluation of 4/5-hydroxy-2,3-diaryl(substituted)-cyclopent-2-en-1-ones as cis-restricted analogues of combretastatin A-4 as novel anticancer agents” (J Med Chem, 2007)
≈ marks a conversion by molar mass, not a printed value.

Legend:
[1] = Cytotoxicity against human Hep2 cells after 72 hrs by MTT assay; type: cell-based, HEp-2
Procedure, shortened: (§1)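 MTT assay. Cells seeded at 5000-10 000 per well and incubated at 37 °C in CO₂ with compound at 1-100 µg/mL in triplicate wells for 72 h, then MTT added. Absorbance read at 540 nm; % cytotoxicity = 100 × (1 − treated/control). IC50 obtained by nonlinear regression; NA means IC50 above 100 µg/mL.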

MIA PaCa-2 = assay: Cytotoxicity against human MiaPaCa2 cells after 72 hrs by MTT assay; type: cell-based; conditions: Homo sapiens, MIA PaCa-2, 72 h; read-out: IC50; procedure, shortened: as §1
[2] = Cytotoxicity against human ECV304 cells after 72 hrs by MTT assay; type: cell-based, ECV-304; procedure, shortened: as §1
HEK293 = assay: Cytotoxicity against human HEK293 cells after 72 hrs by MTT assay; type: cell-based; conditions: Homo sapiens, HEK293, 72 h; read-out: IC50; procedure, shortened: as §1
[3] = Cytotoxicity against human PA1 cells after 72 hrs by MTT assay; type: cell-based, PA-1; procedure, shortened: as §1
HT-29 = assay: Cytotoxicity against human HT29 cells after 72 hrs by MTT assay; type: cell-based; conditions: Homo sapiens, HT-29, 72 h; read-out: IC50; procedure, shortened: as §1
KB = assay: Cytotoxicity against human KB cells after 72 hrs by MTT assay; type: cell-based; procedure, shortened: as §1
L132 = assay: Cytotoxicity against human L132 cells after 72 hrs by MTT assay; type: cell-based; procedure, shortened: as §1
DU-145 = assay: Cytotoxicity against human DU145 cells after 72 hrs by MTT assay; type: cell-based; conditions: Homo sapiens, DU-145, 72 h; read-out: IC50; procedure, shortened: as §1
[4] = Homo sapiens, HEp-2, 72 h, read-out: IC50
[5] = Homo sapiens, ECV-304, 72 h, read-out: IC50
[6] = Homo sapiens, PA-1, 72 h, read-out: IC50
[7] = Homo sapiens, KB, 72 h, read-out: IC50
[8] = Homo sapiens, L132, 72 h, read-out: IC50

SMILES	IC50 [1, 4] [µg/mL]	IC50 (MIA PaCa-2) [µg/mL]	IC50 [2, 5] [µg/mL]	IC50 (HEK293) [µg/mL]	IC50 [3, 6] [µg/mL]	IC50 (HT-29) [µg/mL]	IC50 (KB; [7]) [µg/mL]	IC50 (L132; [8]) [µg/mL]	IC50 (DU-145) [µg/mL]	IC50 ([1]; hep-2) [µg/mL]	IC50 ([2]; ecv-304) [µg/mL]	IC50 ([3]; pa-1) [µg/mL]	IC50 (KB; kb) [µg/mL]	IC50 (L132; l132) [µg/mL]
COc1ccc(C2=C(c3cc(OC)c(OC)c(OC)c3)/C(=N\O)C(O)C2)cc1OC(C)C (stereo not given)	40 (≈ 90.2 µM)	98 (≈ 221 µM)	96 (≈ 216 µM)	36.8 (≈ 82.9 µM)	61 (≈ 138 µM)	69 (≈ 156 µM)	95 (≈ 214 µM)	75 (≈ 169 µM)	81 (≈ 183 µM)					
COc1ccc(C2=C(c3cc(OC)c(OC)c(OC)c3)C(=O)C(OC(C)=O)C2)cc1OC(C)C (stereo not given)	> 100	> 100	> 100	> 100	> 100	> 100	> 100	> 100	> 100					
COc1ccc(C2=C(c3cc(OC)c(OC)c(OC)c3)CC(O)C2=O)cc1[N+](=O)[O-] (stereo not given)	> 100	> 100	> 100	> 100	> 100	> 100	> 100	> 100	> 100					
COc1ccc(OC)c(C2=C(c3cc(OC)c(OC)c(OC)c3)/C(=N\O)CC2O[Si](C)(C)C(C)(C)C)c1 (stereo not given)	7 (≈ 13.2 µM)	1 (≈ 1.89 µM)	6 (≈ 11.3 µM)	7 (≈ 13.2 µM)	8.5 (≈ 16 µM)	50 (≈ 94.4 µM)	> 100	> 100	> 100					
COc1ccc(C2=C(c3cc(OC)c(OC)c(OC)c3)C(=O)C(O)C2)cc1Cl (stereo not given)	< 1	> 100	20 (≈ 49.4 µM)	> 100	> 100	< 1	2.5 (≈ 6.18 µM)	< 1	40 (≈ 98.8 µM)					
C=CCOc1cc(C2=C(c3cc(OC)c(OC)c(OC)c3)/C(=N\O)C(O)C2)ccc1OC (stereo not given)	> 100	> 100	> 100	> 100	> 100	> 100	> 100	> 100	> 100					
COc1ccc(OC)c(C2=C(c3cc(OC)c(OC)c(OC)c3)C(=O)CC2O)c1 (stereo not given)	> 100	> 100	> 100	> 100	> 100	> 100	> 100	> 100	> 100					
COc1ccc(C2=C(c3cc(OC)c(OC)c(OC)c3)/C(=N\O)CC2OC(C)=O)cc1O (stereo not given)	> 100	< 1	> 100	> 6.06	< 1	< 1	< 1	< 1	23 (≈ 51.9 µM)					
COc1cc(C2=C(c3ccccc3)C(O[Si](C)(C)C(C)(C)C)CC2=O)cc(OC)c1OC (stereo not given)	> 100	> 100	> 100	> 100	> 100	> 100	> 100	> 100	> 100					
COc1ccc(C2=C(c3cc(OC)c(OC)c(OC)c3)/C(=N\O)CC2OC(C)=O)cc1 (stereo in doubt; 40)		< 1		22 (≈ 51.5 µM)		< 1			21 (≈ 49.1 µM)	< 1	60 (≈ 140 µM)	< 1	< 1	< 1
COc1cc(C2=C(c3ccc(OCC(=O)[O-])cc3)C(O)CC2=O)cc(OC)c1OC.[Na+] (stereo not given)	> 100	> 100		> 100			> 100		> 100					
COc1ccc(C2=C(c3cc(OC)c(OC)c(OC)c3)C(=O)C(OC(C)=O)C2)cc1 (stereo not given)	18 (≈ 43.6 µM)	< 1	18 (≈ 43.6 µM)		< 1	< 1	72 (≈ 175 µM)	> 100	> 100					
COc1ccc(C2=C(c3cc(OC)c(OC)c(OC)c3)C(=O)C(OC(C)=O)C2)cc1O (stereo not given)	> 100	18.5 (≈ 43.2 µM)	> 100	92 (≈ 215 µM)	6 (≈ 14 µM)	< 1	35 (≈ 81.7 µM)	6 (≈ 14 µM)	> 100					
COc1ccc(C2=C(c3cc(OC)c(OC)c(OC)c3)/C(=N\O)C(OC(C)=O)C2)cc1 (stereo not given)	100 (≈ 234 µM)	< 1	> 100	25.6 (≈ 59.9 µM)	< 1	1 (≈ 2.34 µM)	69 (≈ 161 µM)		> 100					
COc1cc(C2=C(c3cc(C)c(OC)c(C)c3)C(OC(C)=O)CC2=O)cc(OC)c1OC (stereo not given)	> 100	> 100	> 100	> 100	> 100	> 100	> 100	> 100	> 100					
COc1ccc(C2=C(c3cc(OC)c(OC)c(OC)c3)CC(O)C2=O)cc1N (stereo not given)	16 (≈ 41.5 µM)	> 100	> 100	> 100	20 (≈ 51.9 µM)	< 1	< 1	54 (≈ 140 µM)	41 (≈ 106 µM)					
COc1cc(C2=C(c3cc(C)c(OC)c(C)c3)C(O)CC2=O)cc(OC)c1OC (stereo not given)	> 100	> 100	> 100	> 100	> 100	> 100	> 100	> 100	> 100					
COc1ccc(C2=C(c3cc(OC)c(OC)c(OC)c3)/C(=N\O)CC2O)cc1 (stereo not given)	> 100	> 100	> 100	> 100	2.35 (≈ 6.1 µM)	15 (≈ 38.9 µM)		11 (≈ 28.5 µM)	34.2 (≈ 88.9 µM)					
COc1cc(C2=C(c3cc(C)c(OC)c(C)c3)C(O[Si](C)(C)C(C)(C)C)CC2=O)cc(OC)c1OC (stereo not given)	26 (≈ 50.7 µM)		15 (≈ 29.3 µM)	29 (≈ 56.6 µM)	32 (≈ 62.4 µM)	10 (≈ 19.5 µM)	40 (≈ 78 µM)	> 100	> 100					
COc1ccc(C2=C(c3cc(OC)c(OC)c(OC)c3)C(=O)CC2O[Si](C)(C)C(C)(C)C)cc1O (stereo not given)	14.5 (≈ 29 µM)	55 (≈ 110 µM)	30 (≈ 59.9 µM)	42 (≈ 83.9 µM)	14 (≈ 28 µM)	38 (≈ 75.9 µM)	6.5 (≈ 13 µM)	< 1	75 (≈ 150 µM)					
COc1cc(C2=C(c3cc(C)c(OC)c(C)c3)C(OC(C)=O)C/C2=N/O)cc(OC)c1OC (stereo not given)	> 100	> 100	> 100	> 100	> 100	> 100	> 100	> 100	> 100					
COc1ccc(C2=C(c3cc(OC)c(OC)c(OC)c3)/C(=N\O)CC2O[Si](C)(C)C(C)(C)C)cc1OC (stereo not given)	32 (≈ 60.4 µM)	15 (≈ 28.3 µM)	36 (≈ 68 µM)	70 (≈ 132 µM)		20 (≈ 37.8 µM)	15 (≈ 28.3 µM)	60 (≈ 113 µM)	60 (≈ 113 µM)					
COc1ccc(C2=C(c3cc(OC)c(OC)c(OC)c3)C(=O)C(OC(C)=O)C2)cc1NC=O (stereo not given)	3.27 (≈ 7.18 µM)	2 (≈ 4.39 µM)		4.16 (≈ 9.13 µM)	5 (≈ 11 µM)	< 1	8 (≈ 17.6 µM)	2 (≈ 4.39 µM)	> 100					
COc1ccc(C2=C(c3cc(OC)c(OC)c(OC)c3)C(=O)CC2O)cc1 (stereo not given)	> 100	> 100	> 100	10 (≈ 27 µM)	3.38 (≈ 9.13 µM)	15 (≈ 40.5 µM)		10 (≈ 27 µM)	18.7 (≈ 50.5 µM)					
